The source made the active and inactive calls. No cut-off for these calls is given here.
Legend:
Canis familiaris [1] = assay: Toxicity in Beagle dog assessed as increase in methemoglobin level at 6.4 mg/kg/day, po between 7 to 11 days; format: organism-based, Canis lupus familiaris; design: route oral; conditions: in vivo
Summary of the method: (§1)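 Beagle dogs, 8-9 months old, given drug as bulk powder in gelatin capsules orally on days 1-4, at 0.0116 mmol/kg/day as base. Daily clinical observation. Methemoglobin measured by co-oximetry from jugular or cephalic blood, predose on days 1, 2 and 4, then through day 29.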

Pneumocystis carinii [2] = assay: Antimicrobial activity against Pneumocystis carinii infected BALB/c mouse at 5 mg/kg/day, po after 21 days administered 4 weeks postinfection by methenamine silver nitrate staining method; format: functional, organism-based
Summary of the method: (§2)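 Female BALB/c mice, 6-8 weeks, immunosuppressed with dexamethasone […] in drinking water, then inoculated transtracheally with 10^6 P. carinii. From 4 weeks post-inoculation, drug given in drinking water for 3 weeks, 10 mice/group, intake monitored. Lung impression smears stained with Giemsa or methenamine silver, read blinded. Graded 0-5 on a log scale; group mean ± SE.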

Pneumocystis carinii [3] = assay: Antimicrobial activity against Pneumocystis carinii infected BALB/c mouse at 1 mg/kg/day, po after 21 days administered 4 weeks postinfection by methenamine silver nitrate staining method; format: functional, organism-based; summary of the method: as §2
Plasmodium berghei [4] = assay: Antimalarial activity against Plasmodium berghei KBG-173 infected in Swiss(CD-1) mouse assessed as mean survival time at 1 mg/kg/day, po treated for 3 days; format: functional
Summary of the method: (§3)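 CD-1 mice, 5 weeks old, male or female, groups of five, infected with 5 × 10^4 P. berghei KBG-173 parasitized erythrocytes. Drug in 0.5% hydroxyethylcellulose/0.1% Tween 80, given orally once daily on days 3, 4 and 5 post-infection. Parasitemia from blood films on day +6. Read-out also includes increase in mean survival time over controls and survivors at day +34.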

Pneumocystis carinii [5] = assay: Antimicrobial activity against Pneumocystis carinii infected BALB/c mouse at 5 mg/kg/day, po after 21 days administered 4 weeks postinfection by Giemsa staining method; format: functional, organism-based; summary of the method: as §2
Canis familiaris [6] = assay: Toxicity in Beagle dog assessed as increase in methemoglobin level at 0.64 mg/kg/day, po; format: organism-based, Canis lupus familiaris; design: route oral; conditions: in vivo
Summary of the method: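 Beagle dogs, one male and one female per enantiomer, given 0.64 mg/kg/day (0.5 mg/kg base) orally for 4 days. After a 5-week washout the same dogs received 1.91 mg/kg/day for 4 days. Methemoglobin sampled from days −6 to 36. Each dog's values are mean of duplicate determinations.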

Leishmania donovani [7] = assay: Antileishmanial activity against Leishmania donovani HU3 infected in mouse assessed as inhibition of parasites in liver at 5 mg/kg/day, po treated for 5 days administered 7 days postinfection measured after 14 days post-infection; format: functional
Summary of the method: (§4)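 L. donovani HU3 amastigotes, 1 × 10^7 given IV to mice. From day 7 post-infection, dosed orally once daily for 5 days in 0.25% methylcellulose-10% ethanol; reference stibogluconate given SC. Mice killed at day 14 post-infection. Parasite burden counted on liver impression smears against untreated controls. ED50 from linear regression, with 95% confidence limits.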

Plasmodium berghei [8] = assay: Antimalarial activity Plasmodium berghei KBG-173 infected in Swiss(CD-1) mouse assessed as survival at 2 mg/kg, po treated at day of infection measured on day 30; format: functional, organism-based; design: dose 2 mg/kg
Summary of the method: (§5)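 CD-1 mice, 5 weeks old, male or female, groups of five, infected with 5 × 10^4 P. berghei KBG-173 parasitized erythrocytes. One 2 mg/kg oral dose given on a single day, from day −3 to +2 relative to inoculation. Controls untreated. Read-out is increase in mean survival time over controls and number alive at day +30.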

Plasmodium berghei [9] = assay: Antimalarial activity against Plasmodium berghei KBG-173 infected in Swiss(CD-1) mouse assessed as reduction in parasitemia at 4 mg/kg/day, po treated for 3 days measured on day 6; format: functional; design: scale not given: the % may be the effect or the level left; summary of the method: as §3
Plasmodium berghei [10] = assay: Antimalarial activity against Plasmodium berghei KBG-173 infected in Swiss(CD-1) mouse assessed as parasitemia at 0.25 mg/kg/day, po treated for 3 days measured on day 6
Plasmodium berghei [11] = assay: Antimalarial activity Plasmodium berghei KBG-173 infected in Swiss(CD-1) mouse assessed as mean survival time at 2 mg/kg, po pretreated 2 days before infection; format: functional; summary of the method: as §5
Leishmania donovani [12] = assay: Antileishmanial activity against Leishmania donovani HU3 infected in mouse assessed as inhibition of parasites in liver at 10 mg/kg/day, po treated for 5 days administered 7 days postinfection measured after 14 days post-infection; format: functional; summary of the method: as §4
Plasmodium berghei [13] = assay: Antimalarial activity Plasmodium berghei KBG-173 infected in Swiss(CD-1) mouse assessed as survival at 2 mg/kg, po treated 2 day postinfection measured on day 30; format: functional, organism-based; design: dose 2 mg/kg; summary of the method: as §5
Plasmodium berghei [14] = assay: Antimalarial activity Plasmodium berghei KBG-173 infected in Swiss(CD-1) mouse assessed as survival at 2 mg/kg, po pretreated 1 day before infection measured on day 30; format: functional, organism-based; design: dose 2 mg/kg; summary of the method: as §5
Pneumocystis carinii [15] = assay: Antimicrobial activity against Pneumocystis carinii infected BALB/c mouse at 0.25 mg/kg/day, po after 21 days administered 4 weeks postinfection by methenamine silver nitrate staining method; format: functional, organism-based; summary of the method: as §2
Leishmania donovani [16] = assay: Antileishmanial activity against Leishmania donovani HU3 infected in mouse assessed as inhibition of parasites in liver at 100 mg/kg/day, po treated for 5 days administered 7 days postinfection measured after 14 days; format: functional; summary of the method: as §4
Leishmania donovani [17] = assay: Antileishmanial activity against Leishmania donovani HU3 infected in mouse assessed as inhibition of parasites in liver at 0.4 mg/kg/day, po treated for 5 days administered 7 days postinfection measured after 14 days post-infection; format: functional; summary of the method: as §4
Pneumocystis carinii [18] = assay: Antimicrobial activity against Pneumocystis carinii infected BALB/c mouse at 0.25 mg/kg/day, po after 21 days administered 4 weeks postinfection by Giemsa staining method; format: functional, organism-based; summary of the method: as §2
Plasmodium berghei [19] = assay: Antimalarial activity against Plasmodium berghei KBG-173 infected in Swiss(CD-1) mouse assessed as survival at 4 mg/kg/day, po treated for 3 days measured on day 34; format: functional, organism-based; summary of the method: as §3
Pneumocystis carinii [20] = assay: Antimicrobial activity against Pneumocystis carinii infected BALB/c mouse at 0.5 mg/kg/day, po after 21 days administered 4 weeks postinfection by methenamine silver nitrate staining method; format: functional, organism-based; summary of the method: as §2
Pneumocystis carinii [21] = assay: Antimicrobial activity against Pneumocystis carinii infected BALB/c mouse at 0.5 mg/kg/day, po after 21 days administered 4 weeks postinfection by Giemsa staining method; format: functional, organism-based; summary of the method: as §2
Plasmodium berghei [22] = assay: Antimalarial activity Plasmodium berghei KBG-173 infected in Swiss(CD-1) mouse assessed as mean survival time at 2 mg/kg, po pretreated 3 days before infection; format: functional; summary of the method: as §5
Plasmodium berghei [23] = assay: Antimalarial activity Plasmodium berghei KBG-173 infected in Swiss(CD-1) mouse assessed as survival at 2 mg/kg, po treated 1 day postinfection measured on day 30; format: functional, organism-based; design: dose 2 mg/kg; summary of the method: as §5
Plasmodium berghei [24] = assay: Antimalarial activity against Plasmodium berghei KBG-173 infected in Swiss(CD-1) mouse assessed as parasitemia at 1 mg/kg/day, po treated for 3 days measured on day 6
Pneumocystis carinii [25] = assay: Antimicrobial activity against Pneumocystis carinii infected BALB/c mouse at 0.1 mg/kg/day, po after 21 days administered 4 weeks postinfection by Giemsa staining method; format: functional, organism-based
Plasmodium berghei [26] = assay: Antimalarial activity against Plasmodium berghei KBG-173 infected in Swiss(CD-1) mouse assessed as mean survival time at 0.25 mg/kg/day, po treated for 3 days; format: functional; summary of the method: as §3
Pneumocystis carinii [27] = assay: Antimicrobial activity against Pneumocystis carinii infected BALB/c mouse at 1 mg/kg/day, po after 21 days administered 4 weeks postinfection by Giemsa staining method; format: functional, organism-based; summary of the method: as §2
Leishmania donovani [28] = assay: Antileishmanial activity against Leishmania donovani HU3 infected in mouse; format: functional; summary of the method: as §4
Mus musculus = assay: Toxicity in Plasmodium berghei KBG-173 infected Swiss(CD-1) mouse at 64 mg/kg/day, po treated for 3 days; format: organism-based; design: route oral; conditions: in vivo, 72 h
Summary of the method: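 CD-1 mice infected with 5 × 10^4 P. berghei KBG-173 parasitized erythrocytes. Drug in 0.5% hydroxyethylcellulose/0.1% Tween 80, given orally on days 3-5 post-infection, 7 mice per dose. Blood films on day +6 and weekly to day +60. Mortality tabulated for 60 days; blood-film-negative survivors counted as cured.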

Canis familiaris [29] = assay: Toxicity in Beagle dog assessed as survival at 6.7 mg/kg/day, po after 4 days; format: organism-based, Canis lupus familiaris; design: route oral; conditions: in vivo, 96 h; summary of the method: as §1
Pneumocystis carinii [30] = assay: Antimicrobial activity against Pneumocystis carinii infected BALB/c mouse at 1.3 mg/kg/day, po after 21 days administered 4 weeks postinfection by Giemsa staining method; format: functional, organism-based; summary of the method: as §2
Canis familiaris [31] = assay: Toxicity in Beagle dog assessed as survival at 6.4 mg/kg/day, po after 4 days; format: organism-based, Canis lupus familiaris; design: route oral; conditions: in vivo, 96 h; summary of the method: as §1
Pneumocystis carinii [32] = assay: Antimicrobial activity against Pneumocystis carinii infected BALB/c mouse at 0.1 mg/kg/day, po after 21 days administered 4 weeks postinfection by methenamine silver nitrate staining method; format: functional, organism-based
Canis familiaris [33] = assay: Toxicity in Beagle dog assessed as survival at 5.3 mg/kg/day, po after 4 days; format: organism-based, Canis lupus familiaris; design: route oral; conditions: in vivo, 96 h; summary of the method: as §1
Plasmodium berghei [34] = assay: Antimalarial activity against Plasmodium berghei KBG-173 infected in Swiss(CD-1) mouse assessed as survival at 0.25 mg/kg/day, po treated for 3 days measured on day 34; format: functional, organism-based; summary of the method: as §3
Plasmodium berghei [35] = assay: Antimalarial activity against Plasmodium berghei KBG-173 infected in Swiss(CD-1) mouse assessed as survival at 1 mg/kg/day, po treated for 3 days measured on day 34; format: functional, organism-based; summary of the method: as §3
Pneumocystis carinii [36] = assay: Antimicrobial activity against Pneumocystis carinii infected BALB/c mouse at 1.3 mg/kg/day, po after 21 days administered 4 weeks postinfection by Giemsa staining; format: functional, organism-based; summary of the method: as §2

Question: How did the Activity (Canis familiaris [1]) turn out when `COc1cc(C)c2c(Oc3cccc(C(F)(F)F)c3)c(OC)cc(NC(C)CCCN)c2n1` (centres undefined) [TAFENOQUINE] was run?
Answer: Toxic

Question: Which results are given for `COc1cc(N[C@H](C)CCCN)c2nccc(C)c2c1Oc1ccc(Cl)c(Cl)c1.O=C(O)CCC(=O)O`?
Answer: Activity (Pneumocystis carinii [2]): Active; Activity (Pneumocystis carinii [3]): Active; MST (Plasmodium berghei [4]): 20.5 days; Activity (Pneumocystis carinii [5]): Active; Activity (Canis familiaris [6]): Toxic; inhibition in vivo at 5 mg/kg/day (Leishmania donovani [7]): 98%; Activity (Plasmodium berghei [8]): inactive; Activity (Plasmodium berghei [9]): 0%; Activity (Plasmodium berghei [10]): 0.2%; MST (Plasmodium berghei [11]): 8.4 days; inhibition in vivo at 10 mg/kg/day (Leishmania donovani [12]): 99.3%; Activity (Plasmodium berghei [13]): inactive; Activity (Plasmodium berghei [14]): inactive; Activity (Pneumocystis carinii [15]): Active; inhibition in vivo at 100 mg/kg/day (Leishmania donovani [16]): 99.8%; inhibition in vivo at 0.4 mg/kg/day (Leishmania donovani [17]): 61.5%; Activity (Pneumocystis carinii [18]): Active; Activity (Plasmodium berghei [19]): inactive; Activity (Pneumocystis carinii [20]): Active; Activity (Pneumocystis carinii [21]): Active; MST (Plasmodium berghei [22]): 4.6 days; Activity (Plasmodium berghei [23]): inactive; Activity (Plasmodium berghei [24]): 0%; Activity (Pneumocystis carinii [25]): Active; MST (Plasmodium berghei [26]): 11.6 days; Activity (Pneumocystis carinii [27]): Active; ED90 (Leishmania donovani [28]): 3.61 mg/kg; ED50 (Leishmania donovani [28]; Leishmania donovani, HU3): 1.28 mg/kg

Question: `COc1cc(NC(C)CCCN)c2nccc(C)c2c1Oc1ccc(Cl)c(Cl)c1.O=C(O)CCC(=O)O` (racemic) was tested. Which MST (Plasmodium berghei [4]) did it give?
Answer: 10.2 days

Question: What about the Activity (Canis familiaris [1]) of the same compound?
Answer: Toxic

Question: What about the Activity (Mus musculus) of the same compound?
Answer: Toxic

Question: And the Activity (Canis familiaris [29])?
Answer: Non-toxic

Question: What about the inhibition in vivo at 5 mg/kg/day (Leishmania donovani [7]) of the same compound?
Answer: 99.2%

Question: And the Activity (Pneumocystis carinii [30])?
Answer: Active

Question: What about the Activity (Canis familiaris [31]) of the same compound?
Answer: Non-toxic

Question: What about the Activity (Pneumocystis carinii [32]) of the same compound?
Answer: Active

Question: And the Activity (Plasmodium berghei [10])?
Answer: 4.8%

Question: And the inhibition in vivo at 10 mg/kg/day (Leishmania donovani [12])?
Answer: 99.8%

Question: What about the Activity (Canis familiaris [33]) of the same compound?
Answer: Non-toxic

Question: What about the Activity (Pneumocystis carinii [15]) of the same compound?
Answer: Active

Question: And the inhibition in vivo at 100 mg/kg/day (Leishmania donovani [16])?
Answer: 99%

Question: And the inhibition in vivo at 0.4 mg/kg/day (Leishmania donovani [17])?
Answer: 34.1%

Question: What about the Activity (Pneumocystis carinii [18]) of the same compound?
Answer: Active

Question: And the Activity (Plasmodium berghei [24])?
Answer: 0.1%

Question: What about the Activity (Plasmodium berghei [34]) of the same compound?
Answer: Active

Question: And the MST (Plasmodium berghei [26])?
Answer: 11.6 days

Question: What about the Activity (Plasmodium berghei [35]) of the same compound?
Answer: Active

Question: What about the Activity (Pneumocystis carinii [36]) of the same compound?
Answer: Active
